Source: ChEMBL document CHEMBL1135539, “Synthesis of ketone analogues of prolyl and pipecolyl ester FKBP12 ligands” (J Med Chem, 2002)

Tests used:
[1] = biological target: Peptidyl-prolyl cis-trans isomerase FKBP1A (Rattus norvegicus, UniProt Q62658); test: In vitro inhibition of rotamase activity of FK506 binding protein 12
Mus musculus [2] = test: Post-MPTP % recovery of striatal dopaminergic innervation relative to MPTP-treated mice after peroral administration at dose of 10 mg/kg; format: functional, organism-based; design: dose 10 mg/kg
How it was run: (§1)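 Mice lesioned with the dopaminergic neurotoxin MPTP, following an earlier-described protocol. The endpoint is striatal dopaminergic innervation. Drug is given either concurrently with MPTP or after the lesion. Values are expressed as % recovery relative to MPTP-lesioned animals that received no test drug.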

Mus musculus [3] = test: Concurrent % recovery of striatal dopaminergic innervation relative to MPTP-treated mice after subcutaneous administration at dose of 4 mg/kg.; format: functional, organism-based; design: dose 4 mg/kg; how it was run: as §1

Chain of Peptidyl-prolyl cis-trans isomerase FKBP1A (Q62658 whole entry): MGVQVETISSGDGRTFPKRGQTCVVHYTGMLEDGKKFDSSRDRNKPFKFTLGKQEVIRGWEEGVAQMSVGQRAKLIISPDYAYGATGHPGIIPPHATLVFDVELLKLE

Row | SMILES | Ki [1] [nM] | Recovery (Mus musculus [2]) [%] | Recovery (Mus musculus [3]) [%]
1 | CCC(C)(C)C(=O)C(=O)N1CCC[C@H]1C(=O)CCCCc1cccnc1 | – | 34 | 38
2 | O=C(C(=O)N1CCC[C@H]1C(=O)CCCCc1ccccc1)C1CCCCC1 | 310 | 62.2 | 37.6
3 | CCC(C)(C)C(=O)C(=O)N1CCC[C@H]1C(=O)CCCCc1ccc(O)cc1 | 240 | 33.5 | –
4 | CCC(C)(C)C(=O)C(=O)N1CCCC[C@H]1C(=O)CCCc1ccccc1 | 10000 | – | –
5 | CCC(C)(C)C(=O)C(=O)N1CCC[C@H]1C(=O)OCCCc1cccnc1 [GPI-1046] | 7.5 | 35 | 39
6 | CCC(C)(C)C(=O)C(=O)N1CCC[C@H]1C(=O)CCCC(c1ccc(F)cc1)c1ccc(F)cc1 | 460 | 54 | 41
7 | CCC(C)(C)C(=O)C(=O)N1CCCC[C@H]1C(=O)CCCCCc1cccnc1 | 900 | – | –
8 | CCC(C)(C)C(=O)C(=O)N1CCC[C@H]1C(=O)CCCCc1c(F)c(F)c(C(F)(F)F)c(F)c1F | 130 | 27 | 7
9 | CCCCC(=O)[C@@H]1CCCN1C(=O)C(=O)C(C)(C)CC | 2000 | – | –
10 | O=C(C(=O)N1CCC[C@H]1C(=O)CCCCc1ccccc1)c1ccccc1 | 10000 | – | –

The remaining compounds from weak to strong by Ki [1], led by results:

Row | Ki [1] [nM] | SMILES | Recovery (Mus musculus [2]) [%] | Recovery (Mus musculus [3]) [%]
11 | 3800 | CCC(C)(C)C(=O)C(=O)N1CCC[C@H]1C(=O)CCCCCc1ccccc1 | 48 | 46
12 | 3400 | CCCCC(=O)[C@@H]1CCCCN1C(=O)C(=O)C(C)(C)CC | – | –
13 | 3000 | CCC(C)(C)C(=O)C(=O)N1CCCC[C@H]1C(=O)CCCCCc1ccccc1 | – | 46.3
14 | 790 | CCC(C)(C)C(=O)C(=O)N1CCCC[C@H]1C(=O)CCCCc1ccccc1 | – | –
15 | 290 | CC(C)(C)C(=O)C(=O)N1CCCC[C@H]1C(=O)CCCCCc1ccccc1 | 36 | 50
16 | 180 | CC(C)(C)C(=O)C(=O)N1CCC[C@H]1C(=O)CCCc1ccccc1 | 35 | 34
17 | 30 | CCC(C)(C)C(=O)C(=O)N1CCC[C@H]1C(=O)CCCCc1ccccc1 | – | 22.5
